Our source for the residual activity, IC50 and inhibition values is ChEMBL document CHEMBL3352338, “Development and biological evaluation of potent and selective c-KIT(D816V) inhibitors” (J Med Chem, 2014).

Activity calls are given as the source filed them. The rule behind the calls is not given here.

Broadly, the IC50 is the midpoint of a concentration-inhibition curve.

Assay [1] deals with Hepatocyte growth factor receptor (Homo sapiens) (UniProt P08581). Description: Inhibition of MET (unknown origin) at 1 uM by KINOMEscanning assay relative to control; values are per cent of control.
Assay [2] has as its system Mast/stem cell growth factor receptor Kit (Homo sapiens), P10721 [D816H]. Description: Inhibition of c-KIT D816H mutant (unknown origin) at 1 uM by KINOMEscanning assay relative to control; values are per cent of control.
The target of assay [3] is Cyclin-dependent kinase 19 (Homo sapiens) (UniProt Q9BWU1). Put plainly: Inhibition of CDK11 (unknown origin) at 1 uM by KINOMEscanning assay relative to control; values are per cent of control.
Assay [4] deals with Vascular endothelial growth factor receptor 2 (Homo sapiens) (UniProt P35968). Put plainly: Inhibition of VEGFR2 (unknown origin) at 1 uM by KINOMEscanning assay relative to control; values are per cent of control.
Assay [5] concerns the target T1, 3-phosphoinositide-dependent protein kinase 1 (Homo sapiens) (UniProt O15530).
T1 sequence (whole entry): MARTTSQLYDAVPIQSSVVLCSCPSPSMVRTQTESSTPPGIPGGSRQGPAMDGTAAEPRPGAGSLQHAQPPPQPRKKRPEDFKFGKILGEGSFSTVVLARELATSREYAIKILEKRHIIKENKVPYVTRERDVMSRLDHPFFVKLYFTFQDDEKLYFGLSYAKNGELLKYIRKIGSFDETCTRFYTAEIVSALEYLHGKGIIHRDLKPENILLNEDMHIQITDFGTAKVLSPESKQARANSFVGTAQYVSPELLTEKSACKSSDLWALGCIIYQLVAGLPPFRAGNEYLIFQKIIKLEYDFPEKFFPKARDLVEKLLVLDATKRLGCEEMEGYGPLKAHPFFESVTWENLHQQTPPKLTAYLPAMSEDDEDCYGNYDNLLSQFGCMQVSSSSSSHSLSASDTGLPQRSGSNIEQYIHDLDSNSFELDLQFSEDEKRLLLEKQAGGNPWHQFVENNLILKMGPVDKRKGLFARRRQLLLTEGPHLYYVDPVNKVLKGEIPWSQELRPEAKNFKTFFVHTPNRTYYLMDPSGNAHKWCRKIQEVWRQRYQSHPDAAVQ
Put plainly: Inhibition of PDPK1 (unknown origin) at 1 uM by KINOMEscanning assay relative to control; values are per cent of control.

A short description of assay [6]: Antiproliferative activity against human HMC-1.2 cells carrying V560G, D816V mutant assessed as cell growth inhibition by MTT assay. In kind it is functional, cell-based. The gist of the method: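 Cell viability by MTT assay in imatinib-resistant HMC-1.2 human mast cells (V560G, D816V), 48 h exposure across a range of concentrations.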
A general note: Formazan colour is commonly taken as a measure of viable cells.

The target of assay [7] is Mitogen-activated protein kinase 3 (Homo sapiens) (UniProt P27361). Put plainly: Inhibition of ERK1 (unknown origin) at 1 uM by KINOMEscanning assay relative to control; values are per cent of control.
Assay [8] concerns the target Focal adhesion kinase 1 (Homo sapiens) (UniProt Q05397). Description: Inhibition of FAK (unknown origin) at 1 uM by KINOMEscanning assay relative to control; values are per cent of control.
In assay [9] the target is RAC-beta serine/threonine-protein kinase (Homo sapiens) (UniProt P31751). Put plainly: Inhibition of AKT2 (unknown origin) at 1 uM by KINOMEscanning assay relative to control; values are per cent of control.
Assay [10] deals with Insulin-like growth factor 1 receptor (Homo sapiens) (UniProt P08069). Description: Inhibition of IGF1R (unknown origin) at 1 uM by KINOMEscanning assay relative to control; values are per cent of control.
The target in assay [11] is Phosphatidylinositol 4,5-bisphosphate 3-kinase catalytic subunit alpha isoform (Homo sapiens, UniProt P42336). Description: Inhibition of PI3Kalpha (unknown origin) at 1 uM by KINOMEscanning assay relative to control; values are per cent of control.
Assay [12] concerns Mast/stem cell growth factor receptor Kit (Homo sapiens), P10721 [D816V]. Put plainly: Inhibition of c-KIT D816V mutant (unknown origin) at 1 uM by KINOMEscanning assay relative to control; values are per cent of control.
The target of assay [13] is Receptor-type tyrosine-protein kinase FLT3 (Homo sapiens) (UniProt P36888). Description: Inhibition of FLT3 (unknown origin) at 1 uM by KINOMEscanning assay relative to control; values are per cent of control.
Assay [14] concerns the target Epidermal growth factor receptor (Homo sapiens) (UniProt P00533). Put plainly: Inhibition of EGFR (unknown origin) at 1 uM by KINOMEscanning assay relative to control; values are per cent of control.
Assay [15] concerns the target Fibroblast growth factor receptor 1 (Homo sapiens) (UniProt P11362). Put plainly: Inhibition of FGFR1 (unknown origin) at 1 uM by KINOMEscanning assay relative to control; values are per cent of control.
Assay [16] has as its target Serine/threonine-protein kinase PAK 1 (Homo sapiens) (UniProt Q13153). Put plainly: Inhibition of PAK1 (unknown origin) at 1 uM by KINOMEscanning assay relative to control; values are per cent of control.
Assay [17] has as its target Cyclin-dependent kinase 4 (Homo sapiens) (UniProt P11802). Description: Inhibition of CDK4 (unknown origin) at 1 uM by KINOMEscanning assay relative to control; values are per cent of control.
The target of assay [18] is Dual specificity mitogen-activated protein kinase kinase 2 (Homo sapiens) (UniProt P36507). Description: Inhibition of MEK2 (unknown origin) at 1 uM by KINOMEscanning assay relative to control; values are per cent of control.
Assay [19] addresses BDNF/NT-3 growth factors receptor (Homo sapiens) (UniProt Q16620). Put plainly: Inhibition of TRKB (unknown origin) at 1 uM by KINOMEscanning assay relative to control; values are per cent of control.
In assay [20] the target is RAC-alpha serine/threonine-protein kinase (Homo sapiens) (UniProt P31749). Put plainly: Inhibition of AKT1 (unknown origin) at 1 uM by KINOMEscanning assay relative to control; values are per cent of control.
In assay [21] the target is T2, Mast/stem cell growth factor receptor Kit (Homo sapiens, UniProt P10721). The conditions noted are these: 5 uM.
In assay [22] the target is T2, Mast/stem cell growth factor receptor Kit. The conditions noted are these: 5 uM. This is another data set of the same source.

Chain of Cyclin-dependent kinase 19 (Homo sapiens) (Q9BWU1 whole entry): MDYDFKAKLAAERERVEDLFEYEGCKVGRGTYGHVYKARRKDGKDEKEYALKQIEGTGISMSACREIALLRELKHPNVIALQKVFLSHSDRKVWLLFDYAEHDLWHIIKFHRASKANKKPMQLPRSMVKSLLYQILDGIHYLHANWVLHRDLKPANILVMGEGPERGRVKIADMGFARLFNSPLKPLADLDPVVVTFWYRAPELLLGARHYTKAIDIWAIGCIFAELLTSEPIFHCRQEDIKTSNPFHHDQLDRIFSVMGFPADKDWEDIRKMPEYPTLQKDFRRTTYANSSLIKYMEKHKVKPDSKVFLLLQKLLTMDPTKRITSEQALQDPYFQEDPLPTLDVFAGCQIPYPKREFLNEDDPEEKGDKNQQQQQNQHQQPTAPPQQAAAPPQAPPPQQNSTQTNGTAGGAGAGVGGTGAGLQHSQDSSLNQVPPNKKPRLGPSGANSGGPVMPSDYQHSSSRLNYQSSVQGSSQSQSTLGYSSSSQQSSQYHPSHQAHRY
Chain of RAC-beta serine/threonine-protein kinase (Homo sapiens) (P31751 whole entry): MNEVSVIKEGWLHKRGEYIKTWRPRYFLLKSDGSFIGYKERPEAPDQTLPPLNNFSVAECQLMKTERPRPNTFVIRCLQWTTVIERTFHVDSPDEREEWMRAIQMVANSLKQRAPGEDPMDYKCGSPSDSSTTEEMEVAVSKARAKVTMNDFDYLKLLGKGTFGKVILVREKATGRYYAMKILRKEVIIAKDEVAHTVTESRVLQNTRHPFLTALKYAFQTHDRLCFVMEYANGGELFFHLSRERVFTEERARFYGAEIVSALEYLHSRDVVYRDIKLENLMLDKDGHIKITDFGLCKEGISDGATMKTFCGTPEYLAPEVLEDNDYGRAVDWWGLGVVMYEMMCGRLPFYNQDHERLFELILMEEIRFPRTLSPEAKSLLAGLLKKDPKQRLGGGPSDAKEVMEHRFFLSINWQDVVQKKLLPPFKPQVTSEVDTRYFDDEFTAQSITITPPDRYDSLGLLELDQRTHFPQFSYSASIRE
Chain of Receptor-type tyrosine-protein kinase FLT3 (Homo sapiens) (P36888 whole entry): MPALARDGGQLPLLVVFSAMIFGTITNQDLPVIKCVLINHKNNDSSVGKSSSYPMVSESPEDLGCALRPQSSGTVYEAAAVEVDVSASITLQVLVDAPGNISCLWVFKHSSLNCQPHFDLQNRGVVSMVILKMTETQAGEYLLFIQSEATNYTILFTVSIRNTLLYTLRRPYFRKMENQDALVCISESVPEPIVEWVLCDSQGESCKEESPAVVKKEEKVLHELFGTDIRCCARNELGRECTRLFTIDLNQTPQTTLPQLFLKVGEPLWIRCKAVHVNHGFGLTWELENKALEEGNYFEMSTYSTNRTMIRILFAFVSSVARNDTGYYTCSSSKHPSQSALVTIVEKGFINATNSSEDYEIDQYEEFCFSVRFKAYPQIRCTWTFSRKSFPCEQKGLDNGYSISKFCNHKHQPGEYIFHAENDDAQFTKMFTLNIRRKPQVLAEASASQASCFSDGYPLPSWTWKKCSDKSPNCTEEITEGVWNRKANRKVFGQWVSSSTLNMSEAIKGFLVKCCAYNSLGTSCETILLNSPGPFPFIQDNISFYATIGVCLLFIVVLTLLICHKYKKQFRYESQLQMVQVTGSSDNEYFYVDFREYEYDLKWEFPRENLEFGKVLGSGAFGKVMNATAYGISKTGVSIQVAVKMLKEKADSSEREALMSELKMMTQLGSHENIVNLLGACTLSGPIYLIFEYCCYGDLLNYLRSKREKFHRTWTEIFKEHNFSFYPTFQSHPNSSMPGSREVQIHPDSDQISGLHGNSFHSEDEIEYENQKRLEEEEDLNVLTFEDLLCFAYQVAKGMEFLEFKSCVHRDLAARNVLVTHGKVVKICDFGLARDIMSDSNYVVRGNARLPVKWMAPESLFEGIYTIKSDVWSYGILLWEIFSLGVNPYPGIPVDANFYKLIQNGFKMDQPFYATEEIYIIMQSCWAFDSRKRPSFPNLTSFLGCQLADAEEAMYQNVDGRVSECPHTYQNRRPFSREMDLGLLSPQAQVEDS
T2 sequence (P10721 whole entry): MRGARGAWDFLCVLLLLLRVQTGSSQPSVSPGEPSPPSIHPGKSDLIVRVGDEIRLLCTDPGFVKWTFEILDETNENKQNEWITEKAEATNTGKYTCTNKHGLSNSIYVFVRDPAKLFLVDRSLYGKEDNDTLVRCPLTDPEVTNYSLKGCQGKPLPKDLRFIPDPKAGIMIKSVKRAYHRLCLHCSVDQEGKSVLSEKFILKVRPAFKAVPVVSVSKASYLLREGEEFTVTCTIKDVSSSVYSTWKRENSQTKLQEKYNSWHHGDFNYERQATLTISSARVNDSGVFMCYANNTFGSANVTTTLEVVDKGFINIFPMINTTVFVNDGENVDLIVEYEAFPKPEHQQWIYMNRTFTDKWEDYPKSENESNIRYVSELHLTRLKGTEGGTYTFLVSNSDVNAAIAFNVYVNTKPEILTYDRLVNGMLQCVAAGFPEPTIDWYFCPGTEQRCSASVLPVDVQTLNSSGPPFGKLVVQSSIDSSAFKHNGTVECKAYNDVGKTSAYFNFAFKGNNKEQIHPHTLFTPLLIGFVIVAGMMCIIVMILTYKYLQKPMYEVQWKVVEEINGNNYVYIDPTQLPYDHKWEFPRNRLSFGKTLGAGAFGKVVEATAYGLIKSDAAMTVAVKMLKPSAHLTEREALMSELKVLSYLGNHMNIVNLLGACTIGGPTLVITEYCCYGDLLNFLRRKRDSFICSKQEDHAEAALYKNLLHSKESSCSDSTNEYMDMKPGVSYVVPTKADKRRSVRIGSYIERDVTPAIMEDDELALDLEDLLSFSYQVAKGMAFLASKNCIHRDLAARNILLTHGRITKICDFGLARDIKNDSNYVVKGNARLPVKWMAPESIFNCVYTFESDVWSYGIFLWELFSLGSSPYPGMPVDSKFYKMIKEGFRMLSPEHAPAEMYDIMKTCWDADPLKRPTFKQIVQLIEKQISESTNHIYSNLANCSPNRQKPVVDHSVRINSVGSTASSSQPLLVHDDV
Chain of Fibroblast growth factor receptor 1 (Homo sapiens) (P11362 22-822 limits assumed): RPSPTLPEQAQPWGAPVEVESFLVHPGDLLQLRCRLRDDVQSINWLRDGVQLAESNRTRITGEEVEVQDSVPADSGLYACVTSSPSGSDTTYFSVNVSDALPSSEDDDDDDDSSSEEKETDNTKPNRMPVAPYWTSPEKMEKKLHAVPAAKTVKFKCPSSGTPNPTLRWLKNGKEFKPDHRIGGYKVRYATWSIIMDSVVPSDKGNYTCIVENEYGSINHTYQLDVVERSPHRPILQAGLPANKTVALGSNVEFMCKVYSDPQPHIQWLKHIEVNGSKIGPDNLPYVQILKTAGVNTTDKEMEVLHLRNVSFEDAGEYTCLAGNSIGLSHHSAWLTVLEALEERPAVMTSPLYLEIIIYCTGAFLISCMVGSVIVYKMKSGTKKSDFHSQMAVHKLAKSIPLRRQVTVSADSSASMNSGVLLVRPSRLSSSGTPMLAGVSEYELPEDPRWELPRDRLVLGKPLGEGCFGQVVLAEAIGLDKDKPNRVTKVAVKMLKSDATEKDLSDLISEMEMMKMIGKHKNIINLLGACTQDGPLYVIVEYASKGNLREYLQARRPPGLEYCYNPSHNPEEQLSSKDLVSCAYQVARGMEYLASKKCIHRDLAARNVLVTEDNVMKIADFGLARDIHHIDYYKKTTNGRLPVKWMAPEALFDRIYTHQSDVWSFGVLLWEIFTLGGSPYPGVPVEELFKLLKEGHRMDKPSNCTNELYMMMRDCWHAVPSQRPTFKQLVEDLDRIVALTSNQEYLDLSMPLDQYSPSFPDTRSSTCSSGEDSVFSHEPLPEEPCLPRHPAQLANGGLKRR
Chain of Focal adhesion kinase 1 (Homo sapiens) (Q05397 2-1052 limits assumed): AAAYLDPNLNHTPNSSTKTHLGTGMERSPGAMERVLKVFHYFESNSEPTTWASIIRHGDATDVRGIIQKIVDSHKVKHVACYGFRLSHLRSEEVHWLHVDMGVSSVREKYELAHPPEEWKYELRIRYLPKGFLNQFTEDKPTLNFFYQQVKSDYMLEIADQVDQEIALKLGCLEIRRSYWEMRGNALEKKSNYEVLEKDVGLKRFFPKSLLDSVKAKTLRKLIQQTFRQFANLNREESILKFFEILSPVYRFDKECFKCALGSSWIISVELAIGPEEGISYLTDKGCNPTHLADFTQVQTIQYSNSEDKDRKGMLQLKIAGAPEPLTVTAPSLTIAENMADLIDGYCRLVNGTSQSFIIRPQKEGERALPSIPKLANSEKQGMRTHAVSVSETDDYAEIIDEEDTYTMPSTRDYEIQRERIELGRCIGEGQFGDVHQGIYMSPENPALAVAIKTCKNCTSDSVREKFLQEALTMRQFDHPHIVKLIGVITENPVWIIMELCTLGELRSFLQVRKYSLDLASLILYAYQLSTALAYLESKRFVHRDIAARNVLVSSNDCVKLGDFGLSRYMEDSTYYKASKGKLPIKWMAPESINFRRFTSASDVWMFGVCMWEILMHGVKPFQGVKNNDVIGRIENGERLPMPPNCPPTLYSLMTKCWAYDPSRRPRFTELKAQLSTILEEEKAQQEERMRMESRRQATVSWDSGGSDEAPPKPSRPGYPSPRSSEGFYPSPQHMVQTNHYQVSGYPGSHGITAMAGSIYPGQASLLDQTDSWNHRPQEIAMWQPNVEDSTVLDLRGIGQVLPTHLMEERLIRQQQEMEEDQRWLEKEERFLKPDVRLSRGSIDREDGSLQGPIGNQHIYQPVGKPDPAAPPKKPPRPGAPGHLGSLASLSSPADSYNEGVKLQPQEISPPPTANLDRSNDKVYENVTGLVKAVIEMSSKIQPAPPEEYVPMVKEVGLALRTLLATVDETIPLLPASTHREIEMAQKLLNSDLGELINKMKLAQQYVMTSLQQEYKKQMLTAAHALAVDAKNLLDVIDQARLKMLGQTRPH
Chain of Mast/stem cell growth factor receptor Kit (Homo sapiens), P10721 [D816H] (P10721 whole entry D816H): as the sequence (P10721 whole entry) above, with D816H counted along it
Chain of Mast/stem cell growth factor receptor Kit (Homo sapiens), P10721 [D816V] (P10721 whole entry D816V): as the sequence (P10721 whole entry) above, with D816V counted along it

Turning to `COc1ccc(-c2c[nH]c3ncc(-c4ccc(C(=O)N5CCOCC5)c(N)c4)cc23)cc1OC`, the residual activity in [1] worked out at 54%; in assay [2], 25%; in assay [3] it was 100%; in assay [4], 79%; in assay [5], 31%; in assay [7], 100%. The residual activity in assay [8] was found to be 88%; in assay [9], 97%; in [10] it was 96%; in assay [11], 100%; in [12] it was 1.4%; in [13], 7%. Further, the residual activity in [14] was 73%; in assay [15] it was 90%; in assay [16], 87%; in assay [17], 82%; in assay [18], 72%; in [19], 17%. Further, the residual activity in assay [20] is 100%. In [6], the IC50 stood at 2.01 µM.
Take `COc1ccc(-c2cnc3[nH]cc(-c4ccc(OC)c(OC)c4)c3c2)cc1OC`: the inhibition entry in assay [21] and in [22] was “Active” throughout. Further, the residual activity in assay [1] came to 34%; in assay [2] it was 16%; in assay [3], 3.8%; in assay [4], 96%; in [5], 65%; in assay [7], 93%. Also, the residual activity in assay [8] was found to be 88%; in [9], 100%; in [10], 100%; in [11] it was 66%; in assay [12], 0%; in [13], 2.2%. In addition, the residual activity in assay [14] stood at 70%; in assay [15], 89%; in [16] it was 85%; in [17], 85%; in [18], 92%; in assay [19], 36%. In assay [20], the residual activity was 100%. Also, in assay [6], the IC50 worked out at 0.76 µM.
With `COc1cc(-c2c[nH]c3ncc(-c4cccc(N)c4)cc23)cc(OC)c1OC`, the inhibition entry in assay [21] and in [22] was “Active” each time. Also, the residual activity in assay [1] is 35%; in [2], 85%; in assay [3] it was 96%; in [4], 96%; in assay [5], 100%; in [7], 23%. For the same compound, the residual activity was found to be 92% in assay [8]; 100% in assay [9]; 100% in [10]; 71% in assay [11]; 2.1% in assay [12]; 25% in [13]. The residual activity in assay [14] is 70%; in assay [15], 100%; in assay [16] it was 89%; in assay [17] it was 85%; in assay [18] it was 74%; in [19], 68%. Further, the residual activity in assay [20] is 87%. Besides, the IC50 in [6] is 0.81 µM.
`COc1ccc(-c2c[nH]c3ncc(-c4cc(OC)c(OC)c(OC)c4)cc23)cc1OC`: the inhibition result in [21] and in [22] was “Active” throughout. Also, the residual activity in assay [1] turned out to be 54%; in [2] it was 25%; in assay [3], 90%; in assay [4] it was 97%; in assay [5], 76%; in assay [7], 88%. The residual activity in assay [8] was determined as 92%; in assay [9] it was 100%; in assay [10] it was 91%; in [11], 75%; in assay [12], 0%; in assay [13], 1.6%. Also, the residual activity in [14] is 68%; in assay [15], 84%; in [16], 83%; in assay [17] it was 95%; in assay [18], 93%; in assay [19], 45%. The compound further had a residual activity in assay [20] of 98%. The IC50 in [6] stood at 0.91 µM.
On to `COc1ccc(-c2cnc3[nH]cc(-c4ccc(OC)c(OC)c4)c3c2)cc1N`, for which the inhibition result in assay [21] and in [22] was “Active” in each case. Moreover, the residual activity in [1] stood at 47%; in [2], 51%; in [3], 79%; in [4], 79%; in [5] it was 91%; in assay [7], 88%. The residual activity in assay [8] was 93%; in assay [9] it was 100%; in [10], 79%; in assay [11], 71%; in [12] it was 0%; in assay [13], 18%. In addition, the residual activity worked out at 43% in [14]; 92% in assay [15]; 88% in [16]; 81% in [17]; 90% in assay [18]; 16% in [19]. Besides, the residual activity in [20] is 92%. For the same compound, the IC50 in [6] was 0.87 µM.
